Measurements collected from several papers.
Each line is one published result; the experiments were not run side by side.
Read-out: cell growth or viability

Compound | cell line | method | time | CC50 [µM]
Nc1nc2c(ncn2COCCO)c(=O)[nH]1 | HFF | ATP luminescence | 14 days | > 150
C[C@H]1[C@@H](O)O[C@@H]2O[C@@]3(C)CC[C@H]4[C@H](C)CC[C@@H]1[C@@]24OO3 | J774 | ATP luminescence | 72 h | 51.3
O=S(=O)(c1ccc(Cl)cc1)c1nc(-c2ccccc2)oc1S(=O)(=O)c1ccc(Cl)cc1 | HFF | ATP luminescence |  | 86.2
O=C(CN1C(=O)Cc2c([nH]c3ccc(Br)cc23)-c2ccc(Cl)cc21)NCCN1CCCCC1 | J774 | WST-1 | 24 h | ≤ 10
O=c1[nH]c2cc(-c3ccc(Cl)cc3)ccc2c(=O)n1O | HFF | MTS | 7 days | > 50
O=C(CN1C(=O)Cc2c([nH]c3ccc(Br)cc23)-c2ccc(Cl)cc21)NCCN1CCNCC1 | J774 | WST-1 | 24 h | ≥ 100
Cc1ccc(-c2nc(C#N)c(N(C)S(=O)(=O)c3ccc(C)cc3)o2)cc1 | HFF | ATP luminescence |  | 83.8
O=c1[nH]c2cc(-c3ccc(Cl)cc3)sc2c(=O)n1O | HFF | MTS | 7 days | > 50
CCN(CC)CCNC(=O)CN1C(=O)Cc2c([nH]c3ccc(Br)cc23)-c2ccc(Cl)cc21 | J774 | WST-1 | 24 h | ≤ 10
O=c1[nH]c2sc(-c3ccc(Cl)cc3)cc2c(=O)n1O | HFF | MTS | 7 days | > 50
NCCNC(=O)CN1C(=O)Cc2c([nH]c3ccc(Br)cc23)-c2ccc(Cl)cc21 | J774 | WST-1 | 24 h | ≥ 100
CC1CCCN(S(=O)(=O)c2nc(-c3ccc(Br)cc3)oc2-c2ccc(Cl)cc2)C1 (stereo not drawn) | HFF | ATP luminescence |  | 41.9
